Experimental data: ChEMBL document CHEMBL4808163, “Benzothiazolyl and Benzoxazolyl Hydrazones Function as Zinc Metallochaperones to Reactivate Mutant p53” (J Med Chem, 2021)
Calls of active or inactive are those of the source. No cut-off for these calls is given here.

Experiments:
[1] = Induction of Zinc-dependent p53 R175H mutant refolding by assessing wild type conformation
Outline: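 Cells grown on coverslips and treated, fixed in 4% paraformaldehyde 10 min, permeabilized in 0.5% Triton X-100 5 min. Stained overnight with conformation-specific antibodies PAB1620 (1:50, wild-type fold) and PAB240 (1:400, misfolded/unfolded), then goat anti-mouse IgG secondary for 40 min.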

[2] = system: NCI-H1299; assay: Induction of ROS production in human H1299 cells at 0.75 uM incubated for 24 hrs by CellRox green based fluorescence flow cytometry relative to ZMC1; format: functional
[3] = Binding affinity to Zn(II)+ incubated for 60 mins using RhodZin-3 by fuorescence assay
[4] = system: TOV112D; assay: Growth inhibition of human TOV112D cells harbouring p53 R175H mutant incubated for 3 days by MTS assay; format: functional, cell-based; conditions: 72 h
[5] = target: 5-hydroxytryptamine receptor 2A (Homo sapiens, UniProt P28223); assay: Displacement of [125I]+/-DOI from human recombinant 5-HT2A receptor at 10 uM after 60 mins by scintillation counting analysis relative to control; conditions: recombinant human 5-HT2A receptor, probe [125I]+/-DOI
[6] = system: TOV112D; assay: Anticancer activity against human TOV112D cells harbouring p53 R175H mutant xenografted NCr nu/nu mouse assessed as tumor growth inhibition at 5.73 mg/kg, ip relative to control; format: functional; conditions: read-out: TGI
Outline: (§1)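 Tumors (five per group) were grown to 50 mm³, then the compound was given ip daily. Dimensions were measured every other day, with volume = L × W² × π/6. Significance was tested by Student's t test.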

[7] = target: hERG (KCNH2) (Homo sapiens, UniProt Q12809); assay: Displacement of [3H]-dofetilide from human recombinant ERG at 10 uM relative to control; conditions: probe [3H]-dofetilide
[8] = target: Sodium-dependent noradrenaline transporter (Homo sapiens, UniProt P23975); assay: Displacement of [3H]nisoxetine from recombinant human norepinephrine transporter at 10 uM incubated for 120 mins by radiometric scintillation analysis relative to control; format: ADME; conditions: probe [3H]nisoxetine
[9] = Binding affinity to Zn(II)+ incubated for 60 mins using FluoZin-3 by fuorescence assay
[10] = system: Sodium channel site 2; assay: Displacement of [3H]batrachotoxinin from rat Sodium channel site 2 at 10 uM incubated for 60 mins by radiometric scintillation analysis relative to control; conditions: rat sodium channel site 2, probe [3H]batrachotoxinin
[11] = Growth inhibition of human TOV112D cells harbouring p53 R175H mutant incubated for 3 days combination with 5 Gy radiation by MTS assay; format: functional, cell-based; conditions: TOV-112D, 72 h
Outline: (§2)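 5000 cells per well seeded to reach 50% confluence the next day, then given serial dilutions of compound; line 1 cells also received 5 Gy γ-irradiation, line 2 cells also received etoposide (level not stated). Growth read by MTS or Calcein AM after 3 days (72 h). EC50 taken from dilution curve; three independent experiments, each in triplicate, Student's t test.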

[12] = Binding affinity to Cu(II)+ using CuSO4
[13] = Growth inhibition of human TOV112D cells harbouring p53 R175H mutant incubated for 3 days combination with etoposide by MTS assay; format: functional, cell-based; conditions: TOV-112D, 72 h; outline: as §2
[14] = Stability in simulated gastric fluid assessed as parent compound remaining measured after 6 hrs at room temperature; format: ADME; conditions: read-out: Stabilty
Outline: (§3)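 Incubation in simulated gastric fluid (pH 1–2) at room temperature (~23 °C) or 37 °C. Parent compound remaining quantified by HPLC at 220 and 254 nm, with peak identity confirmed by LC–MS.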

[15] = Stability in simulated gastric fluid assessed as parent compound remaining measured at 37 degC; format: ADME; conditions: simulated gi fluid; outline: as §3
[16] = system: TOV112D; assay: Anticancer activity against human TOV112D cells harbouring p53 R175H mutant xenografted NCr nu/nu mouse assessed as tumor growth inhibition at 5 mg/kg, ip relative to control; format: functional; conditions: read-out: TGI; outline: as §1
[17] = Toxicity in NCr nu/nu mouse assessed as change in body weight loss up to 30 mg/kg, ip; format: organism-based; conditions: in vivo
Outline: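 NCr nu/nu mice, 8–12 weeks old, 5 per dose, given a single intraperitoneal injection for acute maximum tolerated dose testing. Health, behavior and body weight monitored afterward.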

[18] = system: NCI-H460; assay: Cytotoxicity against human NCI-H460 cells harbouring p53 wild type; format: functional, cell-based
Outline: (§4)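 5000 cells/well seeded; serial compound dilutions added next day at about 50% confluence. Growth read by MTS or Calcein AM after 3 days. Three independent experiments, each in triplicate; significance by Student's t test.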

[19] = system: NCI-H1299; assay: Cytotoxicity against p53-null human H1299 cells; format: functional, cell-based; outline: as §4
[20] = target: Mu-type opioid receptor (Homo sapiens, UniProt P35372); assay: Displacement of [3H]DAMGO from human recombinant mu receptor at 10 uM after 120 mins by scintillation counting analysis relative to control; conditions: probe [3H]DAMGO
[21] = system: MDA-MB-468; assay: Anticancer activity against human MDA-MB-468 cells harbouring p53 R273H mutant xenografted NCr nu/nu mouse assessed as tumor growth inhibition at 5.73 mg/kg, ip relative to control; format: functional, organism-based
Outline: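 MDA-MB-468 xenografts (6 × 10⁶ cells/site) in NCr nu/nu nude mice, five tumors per group, grown to 50 mm³, then dosed ip daily. Tumor length and width measured every other day; volume = L × W² × π/6. Growth versus control compared by Student's t test.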

[22] = Stability in simulated gastric fluid assessed as parent compound remaining measured after 7 hrs at room temperature; format: ADME; conditions: read-out: Stabilty; outline: as §3
[23] = Apparent permeability in human Caco-2 cells at 5 uM measured up to 90 mins by LC-MS/MS analysis; format: ADME, cell-based
[24] = Toxicity in mouse assessed as maximum tolerated dose; conditions: in vivo
Outline: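 Acute single-dose test in NCr nu/nu nude mice aged 8–12 weeks, 5 mice per dose. One intraperitoneal injection was given, then health, behaviour and body weight were monitored.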

[25] = Ratio of EC50 for test compound to EC50 for ZMC1 for growth inhibition of human TOV-112D cells harbouring p53 R175H mutant incubated for 3 days by MTS assay; format: functional, TOV112D; conditions: time 3 day

5-hydroxytryptamine receptor 2A, sequence (P28223 whole entry): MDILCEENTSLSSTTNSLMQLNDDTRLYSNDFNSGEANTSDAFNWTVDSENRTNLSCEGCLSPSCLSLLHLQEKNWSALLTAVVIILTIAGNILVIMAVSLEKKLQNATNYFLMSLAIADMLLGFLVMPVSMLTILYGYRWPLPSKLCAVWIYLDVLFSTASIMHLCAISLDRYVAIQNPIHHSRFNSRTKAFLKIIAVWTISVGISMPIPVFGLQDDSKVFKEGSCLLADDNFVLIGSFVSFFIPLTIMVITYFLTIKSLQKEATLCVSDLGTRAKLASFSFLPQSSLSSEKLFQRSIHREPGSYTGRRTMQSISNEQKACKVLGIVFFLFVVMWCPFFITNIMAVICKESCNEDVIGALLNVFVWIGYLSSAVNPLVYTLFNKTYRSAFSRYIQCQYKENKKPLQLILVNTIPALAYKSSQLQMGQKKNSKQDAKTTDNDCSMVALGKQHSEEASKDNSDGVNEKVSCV
Mu-type opioid receptor, sequence (P35372 whole entry): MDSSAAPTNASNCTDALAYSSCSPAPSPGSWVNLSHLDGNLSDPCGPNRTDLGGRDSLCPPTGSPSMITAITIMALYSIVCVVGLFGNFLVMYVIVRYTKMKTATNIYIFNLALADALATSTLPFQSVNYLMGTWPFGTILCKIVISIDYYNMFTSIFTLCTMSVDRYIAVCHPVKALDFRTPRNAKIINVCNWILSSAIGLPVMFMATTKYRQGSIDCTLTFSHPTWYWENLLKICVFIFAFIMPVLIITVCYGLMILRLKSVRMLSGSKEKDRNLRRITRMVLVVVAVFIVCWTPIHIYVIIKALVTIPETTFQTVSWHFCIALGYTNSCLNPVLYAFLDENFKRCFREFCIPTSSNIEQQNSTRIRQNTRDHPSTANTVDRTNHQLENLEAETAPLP
hERG (KCNH2), sequence (Q12809 whole entry): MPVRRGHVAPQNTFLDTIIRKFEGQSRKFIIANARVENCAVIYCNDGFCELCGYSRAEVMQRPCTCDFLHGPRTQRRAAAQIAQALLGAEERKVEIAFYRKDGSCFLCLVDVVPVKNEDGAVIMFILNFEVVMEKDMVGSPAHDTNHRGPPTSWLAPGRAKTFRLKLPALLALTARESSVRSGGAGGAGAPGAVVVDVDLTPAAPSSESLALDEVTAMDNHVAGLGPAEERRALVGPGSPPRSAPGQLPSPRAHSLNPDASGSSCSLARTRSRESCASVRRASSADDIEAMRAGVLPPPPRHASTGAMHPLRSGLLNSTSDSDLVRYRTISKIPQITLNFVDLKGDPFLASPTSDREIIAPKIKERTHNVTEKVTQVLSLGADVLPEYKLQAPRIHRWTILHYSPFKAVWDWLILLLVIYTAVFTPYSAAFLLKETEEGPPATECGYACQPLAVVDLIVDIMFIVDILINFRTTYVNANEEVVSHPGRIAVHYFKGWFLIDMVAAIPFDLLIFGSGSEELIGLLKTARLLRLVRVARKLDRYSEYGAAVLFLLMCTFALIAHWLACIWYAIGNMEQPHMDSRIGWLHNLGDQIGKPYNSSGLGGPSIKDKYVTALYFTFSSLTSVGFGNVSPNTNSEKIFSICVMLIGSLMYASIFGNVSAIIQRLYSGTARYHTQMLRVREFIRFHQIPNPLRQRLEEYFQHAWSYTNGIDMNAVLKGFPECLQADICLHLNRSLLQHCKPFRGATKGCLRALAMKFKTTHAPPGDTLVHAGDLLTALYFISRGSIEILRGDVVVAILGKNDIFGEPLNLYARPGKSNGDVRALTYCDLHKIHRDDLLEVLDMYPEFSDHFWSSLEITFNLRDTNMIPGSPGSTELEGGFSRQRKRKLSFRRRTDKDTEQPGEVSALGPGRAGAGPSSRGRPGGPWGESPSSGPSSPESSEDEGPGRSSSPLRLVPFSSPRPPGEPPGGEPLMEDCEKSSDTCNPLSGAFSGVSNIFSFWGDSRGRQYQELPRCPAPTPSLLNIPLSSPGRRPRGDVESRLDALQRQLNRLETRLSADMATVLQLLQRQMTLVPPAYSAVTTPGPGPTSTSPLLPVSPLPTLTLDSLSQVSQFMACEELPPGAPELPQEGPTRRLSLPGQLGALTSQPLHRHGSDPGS
Sodium-dependent noradrenaline transporter, sequence (P23975 whole entry): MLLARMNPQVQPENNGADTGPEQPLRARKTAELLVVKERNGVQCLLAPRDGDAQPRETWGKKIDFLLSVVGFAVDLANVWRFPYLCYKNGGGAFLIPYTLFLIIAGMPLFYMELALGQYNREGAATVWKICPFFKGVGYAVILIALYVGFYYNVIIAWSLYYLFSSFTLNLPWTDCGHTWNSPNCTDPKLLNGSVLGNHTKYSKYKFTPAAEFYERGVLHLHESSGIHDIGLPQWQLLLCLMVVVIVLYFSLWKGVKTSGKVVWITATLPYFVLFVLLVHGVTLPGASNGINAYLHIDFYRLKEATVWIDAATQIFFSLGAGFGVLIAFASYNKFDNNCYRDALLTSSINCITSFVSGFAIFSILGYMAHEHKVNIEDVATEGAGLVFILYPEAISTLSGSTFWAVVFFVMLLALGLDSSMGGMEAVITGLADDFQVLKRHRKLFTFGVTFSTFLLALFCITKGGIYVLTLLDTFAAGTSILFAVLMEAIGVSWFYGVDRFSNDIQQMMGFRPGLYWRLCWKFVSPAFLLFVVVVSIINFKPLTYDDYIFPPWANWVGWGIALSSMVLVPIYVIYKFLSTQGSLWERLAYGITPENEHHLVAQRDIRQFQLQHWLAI

SMILES	Activity [1]	Ratio [2]	EC50 [4] [nM]	inhibition at 1 h, 10 µM [5] [%]	inhibition at 10 µM [7] [%]	inhibition at 2 h, 10 µM [8] [%]	Kd [9] [nM]	inhibition at 1 h, 10 µM [10] [%]	other results
C/C(=N\NC(=S)N1CCC1)c1ccccc1	inactive	0.9							Kd [3]: Not Active
C/C(=N\Nc1nc2ccccc2s1)c1cc(N(C)C)ccn1	Active		48						
C/C(=N\Nc1nc2ccccc2n1CCN1CCOCC1)c1ccccn1	Active		51	100	76	-7	71	50	inhibition in vivo at 5.73 mg/kg [6]: 59%
C/C(=N\Nc1nc2ccccc2n1CCN1CCC(F)(F)C1)c1ccccn1	Active		151	92	101	-1	26		EC50 [11]: 180 nM; Kd [12]: 0.001 pM; EC50 [13]: 120 nM; remaining at 6 h [14]: > 92%; Stabilty [15]: > 82%
C/C(=N\Nc1nc2ccccc2s1)c1ccccn1	Active		55	96	19	101		101	inhibition in vivo at 5 mg/kg [16]: 72%; Activity [17]: Non-Toxic; Activity [18]: inactive; Activity [19]: inactive; inhibition at 2 h, 10 µM [20]: 13%; TGI [21]: inactive
O=C(O)CN(CC(=O)O)CC(=O)O [NITRILOTRIACETIC ACID]									Kd ([3]; read-out: Kd): 17 nM
CS/C(=N\N=C(/C)c1ccccn1)N1CCC1	inactive								Kd [3]: Not Active
C/C(=N\Nc1nc2ccccc2s1)c1ncccn1	inactive	1.2		3	-2	84	79	2	inhibition at 2 h, 10 µM [20]: 4%
C/C(=N\NC(=S)N1CCC1)c1ccccn1	Active								inhibition in vivo at 5.73 mg/kg [6]: 63%; remaining at 7 h [22]: 22%; Papp at […], 5 µM [23]: 4.4 ×10⁻⁶ cm/s; MTD [24]: 5 mg/kg
C/C(=N\Nc1ccc2ccccc2n1)c1ccccn1	Active		141						
C/C(=N\NC(=S)NC1CCN(c2ccccn2)CC1)c1ccccn1	inactive								Kd [3]: Not Active
C/C(=N\NC(=S)N1CCC1)c1cc(N(C)C)ccn1	inactive		8						
C/C(=N\Nc1nc2ccccc2s1)c1cc(OCCN(C)C)ccn1	Active	2.5		76	95	82	55	36	inhibition at 2 h, 10 µM [20]: 48%
C/C(=N\Nc1nc2ccccc2n1CCN1CCCC1)c1ccccn1	Active			96	88	101	22	101	inhibition in vivo at 5.73 mg/kg [6]: 47%
C/C(=N\NC(=S)N1CCC1)c1ncccc1C	inactive								
C/C(=N\Nc1nc2ccccc2s1)c1cc(OCCN2CCN(C)CC2)ccn1	inactive	0.9					20		
C/C(=N\Nc1nc2ccccc2o1)c1cc(OCCN(C)C)ccn1	Active	1.4	53	32	51	-25	47	21	inhibition in vivo at 5.73 mg/kg [6]: 56%; Ratio EC50 [25]: 5.6; inhibition at 2 h, 10 µM [20]: 0%
C/C(=N\Nc1nc2ccccc2n1C)c1ccccn1	Active		4	46	86	61		7	inhibition at 2 h, 10 µM [20]: 48%
C/C(=N\Nc1nc2ccccc2n1C)c1ncccn1	inactive	1.6		11	77	-2	54	12	inhibition at 2 h, 10 µM [20]: 41%
COC/C(=N\Nc1nc2ccccc2s1)c1ccccn1	Active	0.9					197		
C/C(=N\Nc1nccn1C)c1ccccn1	Active	0.9	445	11	7	4	408	23	inhibition in vivo at 5.73 mg/kg [6]: 57%; Ratio EC50 [25]: 47.1; inhibition at 2 h, 10 µM [20]: -2%
C/C(=N\Nc1nc2ccccc2n1CCN(C)C)c1ccccn1	Active	1.6	42				61		Ratio EC50 [25]: 5.2
C/C(=N\Nc1nc2ccccc2s1)c1cc(OCCO)ccn1	inactive	2.8					22		
C/C(=N\Nc1nc2ccccc2o1)c1ccccn1	Active		6		21	21		12	Activity [18]: inactive; Activity [19]: inactive; inhibition at 2 h, 10 µM [20]: 2%
C/C(=N\NC(=O)N1CCC1)c1ccccn1	inactive		> 10000						
CC(C)(C)/C(=N\NC(=S)N1CCC1)c1ccccn1	inactive	0.7							Kd [3]: Not Active
C/C(=N\NC(=S)N1CCC1)c1cnccn1	Active	2							Kd ([3]; read-out: Kd): 99.4 nM; Ratio EC50 [25]: 4.5
C/C(=N\NC(=S)N1CCC1)c1cccc(C)n1	Active		132						Kd ([3]; read-out: Kd): 48.3 nM
C/C(=N\NC(=S)N(C)C)c1ccccn1	Active	1.3	1						Kd ([3]; read-out: Kd): 25.6 nM; Papp at […], 5 µM [23]: 7.3 ×10⁻⁶ cm/s; Ratio EC50 [25]: 0.2
COCCOc1ccc2nc(N/N=C(\C)c3ccccn3)sc2c1	Active	2.4					81		Kd ([3]; read-out: Kd): 386 nM
